Activity data for 27 compounds are collected here from ChEMBL document CHEMBL3297668, “Synthesis of truncated analogues of preptin-(1–16), and investigation of their ability to stimulate osteoblast proliferation” (Bioorg Med Chem, 2014).

What all share (type): functional, cell-based
Test [1] has as its system Osteoblast. Nature of the test: Stimulation of proliferation of foetal rat osteoblasts at 10 '-10 to 10 '-8 M after 18 to 24 hrs by [3H]-thymidine incorporation assay relative to control. The method, boiled down: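 Osteoblasts from 20-day fetal rat calvariae (collagenase digests 3 and 4) were expanded in FBS medium with ascorbate-2-phosphate, seeded at 2.5 × 10⁴ cells/well in 5% FBS/MEM for 24 h, then growth-arrested 24 h in 0.1% BSA/5 µg/mL ascorbate-2-phosphate. Peptide treatment 24 h, with [³H]-thymidine pulse over the final 6 h. Result expressed as treatment/vehicle ratio. 6 wells/group, 3–4 experiments, ANOVA with Dunnett's test.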

The subject of test [2] is Osteoblast. Briefly: Stimulation of differentiation of rat osteoblasts assessed as increase in mineralized bone nodules at 10 '-9 M after 3 weeks using Von Kossa staining by bone nodule formation assay relative to control. The method, boiled down: (§1)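 Primary osteoblasts from 20-day fetal rat calvariae (sequential collagenase digests 3 and 4) plated at 5 × 10⁴ cells/well in αMEM/10% FBS plus ascorbate-2-phosphate. At confluence (~3 days), medium switched to MEM/15% FBS with 50 µg/mL L-ascorbic acid-2-phosphate and 10 mM β-glycerophosphate, plus peptide; medium and peptide renewed twice weekly. Dexamethasone positive control. At 21 days, fixed in 10% neutral buffered formalin, Von Kossa stained, mineralized area quantified by image analysis.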

The subject of test [3] is Osteoblast. Nature of the test: Stimulation of differentiation of rat osteoblasts assessed as increase in mineralized bone nodules at 10 '-10 to 10 '-9 M after 3 weeks using Von Kossa staining by bone nodule formation assay relative to control. In outline:
as §1

Activity calls are given as the source filed them. The calls are words filed in the database; no cut-off is given here. Where a SMILES comes first, the peptide text is derived from it.

On to Ac-DVSTSQAV-NH2, for which the outcome in the test on Osteoblast [1] was inactive.

`CC(=O)N[C@@H](CC(=O)O)C(=O)N[C@H](C(=O)N[C@@H](CO)C(=O)N[C@H](C(N)=O)[C@@H](C)O)C(C)C` (Ac-DVST-NH2): the outcome with Osteoblast [1] was inactive. On the same count and under the same terms, the result for Ac-DVSTSQAVLPDD-NH2 reads “inactive”. On the same count and under the same terms, the result for `N=C(N)NCCC[C@H](NC(=O)[C@@H]1CCCN1C(=O)[C@@H](N)Cc1ccccc1)C(=O)N[C@@H](Cc1ccc(O)cc1)C(=O)O` (H-FPRY-OH) reads “inactive”; that for H-LPDDFPRY-OH, “inactive”. Ac-SQAVLPDDFPRY-NH2: the result in the test with Osteoblast [1] was inactive. Turning to `CC(=O)N[C@@H](Cc1ccccc1)C(=O)N1CCC[C@H]1C(=O)N[C@@H](CCCNC(=N)N)C(=O)N[C@@H](Cc1ccc(O)cc1)C(=O)O` (Ac-FPRY-OH), the outcome in the test on Osteoblast [1] was inactive. As for H-SQAVLPDDFPRY-NH2, in the test on Osteoblast [1], the outcome was inactive. Still for that read-out and setting: the result for Ac-LPDDFPRY-NH2 reads “inactive”; that for H-SQAVLPDDFPRY-OH, “inactive”; that for `N=C(N)NCCC[C@H](NC(=O)[C@@H]1CCCN1C(=O)[C@@H](N)Cc1ccccc1)C(=O)N[C@@H](Cc1ccc(O)cc1)C(N)=O` (H-FPRY-NH2), “inactive”. Same read-out and setting: then Ac-LPDDFPRY-OH, with “inactive”.

On to `CC(=O)N[C@@H](CC(=O)O)C(=O)N[C@H](C(=O)N[C@@H](CO)C(=O)N[C@H](C(=O)O)[C@@H](C)O)C(C)C` (Ac-DVST-OH), for which the result in the test on Osteoblast [1] was inactive. In the case of H-DVSTSQAVLPDD-OH, in the test on Osteoblast [1], the outcome was inactive.

In the case of `CC(C)[C@H](NC(=O)[C@@H](N)CC(=O)O)C(=O)N[C@@H](CO)C(=O)N[C@H](C(N)=O)[C@@H](C)O` (H-DVST-NH2), in the test on Osteoblast [1], the outcome was inactive. The same measure, in the same setting: the result for Ac-DVSTSQAVLPDDFPRY-OH reads “inactive”; that for H-DVSTSQAVLPDDFPRY-OH, “Active”. Still for that read-out and setting: the result for Ac-DVSTSQAVLPDD-OH reads “inactive”. `CC(C)[C@H](NC(=O)[C@@H](N)CC(=O)O)C(=O)N[C@@H](CO)C(=O)N[C@H](C(=O)O)[C@@H](C)O` (H-DVST-OH): the result with Osteoblast [1] was inactive. Regarding H-DVSTSQAV-OH, the result in the test with Osteoblast [1] and in the test on Osteoblast [2] was Active. Regarding Ac-DVSTSQAV-OH, in the test with Osteoblast [1], the result was inactive.

In the case of `CC(=O)N[C@@H](Cc1ccccc1)C(=O)N1CCC[C@H]1C(=O)N[C@@H](CCCNC(=N)N)C(=O)N[C@@H](Cc1ccc(O)cc1)C(N)=O` (Ac-FPRY-NH2), the result in the test with Osteoblast [1] was Active. For the same compound, in the test with Osteoblast [3], the result was inactive.

Turning to H-LPDDFPRY-NH2, in the test on Osteoblast [1], the outcome was inactive. The same measure, in the same setting: then H-DVSTSQAVLPDDFPRY-NH2, with “inactive”; and Ac-SQAVLPDDFPRY-OH, with “inactive”; and Ac-DVSTSQAVLPDDFPRY-NH2, with “Active”.

For H-DVSTSQAVLPDD-NH2, the result in the test on Osteoblast [1] was inactive.
